Test results reported in the EternaBench riboswitch data.

System: MS2 coat protein
Assay: apparent Kd, MS2 coat protein; higher = weaker binding; RNA-MaP array; FMN 200 µM where present
Procedure, shortened: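 Binding was read on Illumina sequencing-chip clusters where stalled E. coli RNA polymerase had transcribed each design. A titration of SNAP-549-labelled MS2 coat protein began at 0.7 or 1.5 nM and doubled to 3 µM, once without ligand and once with constant ligand, in 100 mM Tris-HCl pH 7.5, 80 mM KCl, 4 mM MgCl2, BSA, DTT, yeast tRNA and Tween-20. The apparent Kd is the median of filtered per-cluster binding-curve fits, based on green signal normalised to red-channel RNA signal and control-cluster median Fmax.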

[1] = designed as: OFF switch for flavin mononucleotide, no ligand
[2] = ligand present: flavin mononucleotide, designed as: OFF switch for flavin mononucleotide
[3] = designed as: ON switch for flavin mononucleotide, no ligand
[4] = ligand present: flavin mononucleotide, designed as: ON switch for flavin mononucleotide

Sequence	apparent Kd [1] [nM]	apparent Kd [2] [nM]	apparent Kd [3] [nM]	apparent Kd [4] [nM]
CCAGCAAAAGUGAGGAUAUGCUGGUCCUUGGAUCAGCAGAAGGCACAUGAGGAUCACCCAUGUCGUGGAGCUGG	26.2	55.3		
CCAUAAAAGAUCCAAAAUUACAACAUGAGGAUCACCCAUGUGCAGGAUAUCGUGCCAGUGAUGUACGAGAAGGGCAGACUCUGC	251	333		
CCAUAAUUGAUCCAUUUUUACAACAUGAGGAUCACCCAUGUGCAGGAUAUCGUGAAAGUUAAAUACGAGAAGGGCAAGAACUGC	272	229		
CCAUCAGCGAACGUAUCGGUUGGACAUGAGGAUCACCCAUGUAGAAGGACAGGAGUAUUACGGCUGUAGGAUAUACAUUUAGUG	21.3	18		
CCAUGACAAAGUCAUGGAUUACGAACAUGAGGAUCACCCAUGUAGGAUAUGCUACUCAAAGAGUAGCAGAAGGACAUGUGUCUU	32.9	165		
CCAUGACCGUAAGCGAUUACCACAUGAGGAUCACCCAUGUACAGAAGGCGGACGUCAUUAUGAACCGAGGAUAUGUACCAGGGU	92.2	12.1		
CCAUUUCUGUAAGGAUAUAUAAACAUGACGAUACAUGAGGAUCACCCAUGUGUAGAAGGUACAAAUACAUAUAAUGCAAUGUUC	14.8	13		
CCCACGCAUGAGAAGGGACAGGCGUGCAAUUCGACAUGAGGAUCACCCAUGUCAGGAUAUCAGUUAAGGUGGGCAGAACCGAUG	15.4	57.3		
CCCACGUCAGGAUAUCCAAAGGUCCGAAAUAACGGUACUUUGGAGAAGGGACAUGAGGAUCACCCAUGUCCUCG	18.9	28.8		
CCCACGUGUGCAGGAUAUCCCACGAGCGCAACAUGAGGAUCACCCAUGUACCUGAGUCUCGGAACGGAGAAGGGUACAUGUUAU			432	101
CCCUCAACAUGAGGAUCACCCAUGUAGGAUAUCGCUAUUGUAAUCAUGAAACAUGAUUACAAUAGCGAGAAGGACAUAUGACCC	21.5	99.6		
CCCUCACAUGAGGAUCACCCAUGUCAGGAUAUCCAGCCCUACUAUAAAGCGUCUGGCGGGAGAAGGGACAGGAU	20.9	28.5		
CCCUCACAUGAGGAUCACCCAUGUCCUAGCCCGUCAGGAUAUAGCCCGCAUCCGCUGCGGCUAGAAGGGACAGCUG			190	141
CCGAAACCUCAGAAGGACCACAUGAGGAUCACCCAUGUCAAGCAAAACGGUAGGAUAUGAGGGAAAAGUCGAUAUACCCGACAG			7.84	3.93
CCGAAUGUCACAGGAUAUGGUCCGGGCUCGCGACCAGAAGGGUGAUCUCACAUGAGGAUCACCCAUGUGUAGGCGUUAGGCUAC			36.3	260
CCGAAUUAGUAGGAUAUAGGAGUCGAUAGACACCUAGAAGGACUAACAUGAGGAUCACCCAUGUGUCCUAUCGG	14.6	31.5		
CCGACCUUGGCAGGAUAUAGACUCGAAGUUGAUCCCGCCGAUGGAGACAUGAGGAUCACCCAUGUCUAGAAGGGCCAGUCGAAA	14.3	46.1		
CCGAGGCGAGGAUAUAUGAAGGACACAACAUUUAGGGUAAGACAUGAGGAUCACCCAUGUAGAAGGCGCGACGC	63.4	55.8		
CCGAUGGUAUACUAGGAUAUGGGCGCCCUUACAUGAGGAUCACCCAUGUUAUCACAAAUCCGCGGCCAGAAGGAGUUCAUGGGAG			176	134
CCGAUUAGCACAGGAUAUGGGAAUUCGUAGUUUCCAGAAGGGUGAGCCAAUACAUGAGGAUCACCCAUGUGCGGUAGGUCGGGA			30.5	80
CCGCAAAAGCAGGAUAUCGUAUCGGAUACGAUACGAGAAGGGCUAACAUGAGGAUCACCCAUGUGUCCUAGCGG	16.9	25.6		
CCGCAAAAGGAGGAUAUCGUAUCGGAUACGAUACGAGAAGGCUUUACAUGAGGAUCACCCAUGUGUCCUAGCGG	13.7	19.2		
CCGCAAAAUGAGGAUAUCGUAUCGGAUACGAUACGAGAAGGCGUAACAUGAGGAUCACCCAUGUGUCCUAGCGG	14.3	17.2		
